Data on four molecules can be found in publication PMC8367020 (Journal of the American Chemical Society, 2021).

Where “and” joins values, the source holds several entries; their conditions need not be identical. Identical values can stand only once. Like-named read-outs stand apart in the source and are kept apart here. Marks after values point to notes of the source that are not given here.

Test [1] concerns the target T1, hOAT (Homo sapiens, UniProt P04181).
T1 sequence (P04181 26-439): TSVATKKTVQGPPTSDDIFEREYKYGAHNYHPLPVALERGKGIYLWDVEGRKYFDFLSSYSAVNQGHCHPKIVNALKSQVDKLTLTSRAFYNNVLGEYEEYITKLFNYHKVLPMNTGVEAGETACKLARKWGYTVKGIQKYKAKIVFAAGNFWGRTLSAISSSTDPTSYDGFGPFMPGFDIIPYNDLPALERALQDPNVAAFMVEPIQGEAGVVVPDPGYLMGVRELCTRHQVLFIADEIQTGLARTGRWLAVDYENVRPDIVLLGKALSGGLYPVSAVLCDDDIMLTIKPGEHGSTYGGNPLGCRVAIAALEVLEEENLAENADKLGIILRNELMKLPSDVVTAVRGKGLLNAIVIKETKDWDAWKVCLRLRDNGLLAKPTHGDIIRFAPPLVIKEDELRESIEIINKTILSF
As to the kind of experiment: Stopped-flow transient-state spectrophotometry of hOAT reacting with 6. It counts as biochemical. Put shortly: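 Stopped-flow at 10 °C. hOAT (6.94 µM final) was mixed with the test compound (e.g. 1040 µM final; several concentrations). CCD absorbance at 250–800 nm over 0.0137–9843 s came from spliced, averaged short- and long-time datasets, deconvolved by SVD. The 420 nm traces were fitted to three exponentials, and first-phase kobs was fitted against concentration. Quinonoid accumulation assumed ε ~30 mM−1cm−1.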

For test [2], the target named is T1, hOAT. The experiment in a line: 48-hour time-dependent dialysis of inactivated hOAT. Type of test: biochemical. As to conditions: 48-hour dialysis against buffer with excess PLP and α-KG.
For test [3], the system named is aspartate aminotransferase (Asp-AT). As to the kind of experiment: Inhibition of Asp-AT. Type of test: biochemical. The settings on record: at concentrations up to 10 mM.
Test [4] has as its target T1, hOAT. The experiment in a line: Denaturing intact protein mass spectrometry of hOAT inactivated by 6. Type of test: binding. Put shortly: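 Intact hOAT fully inactivated by the test compound was analysed by denaturing intact-protein mass spectrometry, with untreated hOAT run alongside as a control. The added mass was read as the shift from the unmodified protein and compared with theoretical adduct masses.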

The target of test [5] is T1, hOAT. The experiment in a line: Time-dependent inactivation kinetics of hOAT. It counts as biochemical.
The target of test [6] is T1, hOAT. The experiment in a line: Partition ratio determination with hOAT. Type of test: biochemical. The settings on record: in the presence of α-KG, partition ratio = turnover number −1.
Test [7] deals with alanine aminotransferase (Ala-AT). As to the kind of experiment: Inhibition of Ala-AT. It counts as biochemical. As to conditions: at concentrations up to 10 mM.
Test [8] deals with T1, hOAT. The settings on record: cited from earlier work.
Test [9] concerns human-derived HCC mouse model. The settings on record: 0.1 and 1.0 mg/kg; po; cited from earlier work.
Test [10] relates to alanine aminotransferase (Ala-AT). The settings on record: up to 4 mM; cited from earlier work.
Test [11] concerns the target T1, hOAT. The settings on record: cited from earlier work. This is another data set of the same source.
Test [12] concerns the target T2, GABA-AT (Sus scrofa, UniProt P80147). The settings on record: cited from earlier work.
Test [13] relates to aspartate aminotransferase (Asp-AT). The settings on record: up to 4 mM; cited from earlier work.
The target in test [14] is T1, hOAT. The settings on record: cited from earlier work. This is another data set of the same source.
In test [15] the target is T2, GABA-AT. The experiment in a line: Reversible inhibition of GABA-AT. It counts as biochemical. The settings on record: Ki = IC50/(1+[S]/Km).
Where [16] appears, read: hOAT inactivation, mean and standard error.

T2 sequence (P80147 29-500): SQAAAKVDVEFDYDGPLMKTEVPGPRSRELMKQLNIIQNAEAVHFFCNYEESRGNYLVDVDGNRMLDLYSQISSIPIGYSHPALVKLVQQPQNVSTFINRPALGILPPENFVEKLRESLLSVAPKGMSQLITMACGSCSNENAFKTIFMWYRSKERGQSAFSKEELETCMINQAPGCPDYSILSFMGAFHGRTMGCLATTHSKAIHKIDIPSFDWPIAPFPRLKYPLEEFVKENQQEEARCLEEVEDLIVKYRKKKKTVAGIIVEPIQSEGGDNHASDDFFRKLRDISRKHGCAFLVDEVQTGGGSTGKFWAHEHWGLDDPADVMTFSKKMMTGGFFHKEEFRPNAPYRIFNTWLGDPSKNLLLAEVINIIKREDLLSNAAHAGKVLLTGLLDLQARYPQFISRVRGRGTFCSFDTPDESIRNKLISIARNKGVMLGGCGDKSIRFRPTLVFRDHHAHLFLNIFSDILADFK

For orientation: kinact/KI means the maximal inactivation rate divided by the concentration that gives half of it. On to `N[C@H]1C=C(C(=O)O)CC1(F)F` [Compound 6, (S)-3-amino-4,4-difluorocyclopent-1-enecarboxylic acid], for which the “rate of quinonoid decay” value on hOAT [1] was found to be 0.09 s⁻¹. In addition, the “rate of second external aldimine formation (bimolecular)” value at hOAT [1] (420 nm) was 6200 M⁻¹ s⁻¹. In addition, the “rate constant of final phase” value on hOAT [1] (external aldimine decay with increase at ~275 nm) was 0.007 s⁻¹. Also, the “rate of quinonoid species accumulation” value at hOAT [1] (~560 nm) amounted to 0.4 s⁻¹. On hOAT [2], the “residual activity of hOAT after dialysis” value was “unchanged”. Moreover, the “inhibition of Asp-AT” value in test [3] is “did not show noticeable inhibition”. Also, the “hOAT in apo-enzyme state” value at hOAT [4] (denaturing MS conditions at pH 2.5) is “approximately 84%”. In addition, on hOAT [4] (denaturing MS, hOAT fully inactivated by 6, mass increase 370.07 Da), the hOAT covalently modified is reported as ~ 16%. Also, on hOAT [5], the Ki turned out to be 60 ± 30 µM and the kinact/KI is 21.7 M⁻¹ s⁻¹. Moreover, the “improvement in inactivation efficiency (kinact/KI)” value on hOAT [5] (6 versus 4, hOAT) is reported as 400 fold. On hOAT [6], the Partition ratio is 34 and 34 ± 0. For the same molecule, the “inhibition of Ala-AT” value in test [7] was “did not show noticeable inhibition”.
For the molecule `N[C@H]1C=C(C(=O)O)CCC1(F)F` [Compound 2, (S)-3-amino-4,4-difluorocyclohex-1-enecarboxylic acid, reference compound], the “improvement in inactivation efficiency (kinact/KI) against hOAT compared to 1” value at hOAT [8] (versus compound 1) is 23 fold.
Take `N[C@H]1C[C@@H](C(=O)O)CC1(F)F` [Compound 4, (1R,4S)-4-amino-3,3-difluorocyclopentanecarboxylic acid]: the Ki was 7.8 mM on hOAT [8] (hOAT inactivation) and 4000 ± 1000 µM on hOAT [5].
A word on the kinact: it is the maximal first-order rate at which the target is inactivated. Take `N[C@H]1C[C@@H](C(=O)O)CC1=C(C(F)(F)F)C(F)(F)F` [Compound 1, (1S,3S)-3-amino-4-(hexafluoropropan-2-ylidenyl)cyclopentane-1-carboxylic acid]: in test [9], the “serum AFP levels” value is listed as “remarkably decreased” and the tumor growth entry is reported as “inhibited tumor growth”. Also, the “inhibition of Ala-AT” value in test [10] was “no inhibition”. Moreover, the Partition ratio on hOAT [11] is 12 ± 1^b. Further, the Ki on GABA-AT [12] (GABA-AT, weak reversible inhibition) is 4.2 mM. Besides, the “inhibition of GABA-AT (in words)” value on GABA-AT [12] (preliminary screening) was “millimolar reversible inhibition”. Further, in [13], the “inhibition of Asp-AT” value is recorded as “no inhibition”. Also, the Fluoride ion release at hOAT [14] is 79 ± 2^b eq. Further, the “kinact/KI” value at hOAT [5] (hOAT inactivation efficiency) came to 16.7 ± 6.7 M⁻¹ s⁻¹. Besides, at hOAT [5] (setting [16]), the Ki is 90 ± 30 µM and the kinact amounted to 0.09 ± 0.01 min⁻¹. For the same molecule, the Ki at GABA-AT [15] amounted to 5.2 ± 0.6 mM.
